Hits are enriched below; roughly 12% of the tested compounds scored in any of these assays.
ABCB1 inh: inhibitors of human ABCB1 transporter, ABCG2 counter-screen | AID 1326 | P08183 | 190,000 tested, 0.067% active | inhibition, % at 6.6 µM | CCRF-Adr cells, JC-1 efflux, flow cytometry; in the data active = inhibition above about 40%;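 note: 0% = vehicle and 100% = reference inhibitor; higher value means more JC-1 retained so stronger ABCB1 efflux block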
L major viab: Leishmania major promastigote growth inhibition | Leishmania major promastigotes, resazurin fluorescence viability | inhibition, % at 10 µM | 200,000 tested, 9% active; in the data active = inhibition above about 50%;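 note: promastigotes grown with compound for 44 hours at 28 °C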
RAM inhibit: blocks the yeast RAM network; S. cerevisiae dse1pr::URA3 reporter, 5-FOA growth OD615, 2 d; analog-sensitive cbk1-as2 kinase mutant strain; inhibition, % at 50 µM; 190,000 tested, 1.8% active; AID 868;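 active = inhibition above a set limit, 3 SD over mean compound inhibition, cut at about 8.4% in these data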;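 note: 0% = DMSO-only wells with no growth and 100% = 10 µM 1-NA-PP1 full growth; inhibition rescues growth on 5-FOA so higher OD means more RAM inhibition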
WT yeast gro inh: growth inhibition of WT yeast, mitochondrial fusion screen. mitochondrial fusion phenotypic screen, WT strain. inhibition, % at 10 µM. 190,000 tested, 2.1% active. AID 1362; in the data active = inhibition above about 58%; tested in S. cerevisiae
ABCG2 block: blocks JC-1 efflux by human ABCG2 transporter | inhibition, % at 6.6 µM | IgMXP3 cells, flow cytometry | 190,000 tested, 0.1% active;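 active = inhibition above 80%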;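 note: 0% = DMSO and 100% = nicardipine control wells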
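Test system: IgMXP3 (ABCG2) plus far-red-tagged CCRF-Adr (ABCB1) cells. Reagent: JC-1 dye as substrate. Timing: 10 min exposure at 25 °C with rotation, no wash. Measured by: flow cytometric JC-1 green MFI at 530 nm. Read-out: percent efflux inhibition, scaled nicardipine 100% to DMSO 0%. Control set: nicardipine and DMSO wells.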
The depositor's hits bear a star; . = no result shown.

SMILES	ABCB1 inh	L major viab	RAM inhibit	WT yeast gro inh	ABCG2 block
CCc1ccc(NC(=S)N2CCCC(C(F)(F)F)C2)cc1 (stereo not given)	0	96*	2	39	2
CNC(=O)c1ccc(Nc2nnc(-c3ccc(C)c(S(=O)(=O)NCC4CCCO4)c3)c3ccccc23)cc1 (stereo not given)	0	-4	1	-10	0
CC(C)C(NC(=O)OCc1ccccc1)C(=O)N1CCOCCOCCOCC1 (stereo not given)	1	5	-1	-1	2
COc1ccccc1NC(=O)Nc1cc(F)ccc1F	1	26	2	12	17
COc1ccc(-c2nnc(-c3cc4ccccc4oc3=O)o2)cc1	1	5	0	-18	4
Cc1ccc(NC(=O)C2CCCN2C(=O)Oc2ccccc2)c(C)c1 (stereo not given)	0	-7	1	-10	0
O=C(NCc1ccco1)c1ccc(Cn2c(=O)c3sccc3n(Cc3cccc(F)c3)c2=O)cc1	5	4	5	-6	14
CC1=C(C#N)C(c2cn(-c3ccccc3)nc2-c2cccs2)C(C#N)=C(C)N1	2	66*	5	-7	7
COc1ccc(C(=O)/C=C/C(=O)N(Cc2ccc(F)cc2)C(C(=O)NC2CCCCC2)c2ccncc2)c(O)c1 (stereo not given)	0	71*	0	49	0
CSC(=S)N/N=C/c1ccc(Br)cc1	-2	7	4	68*	-5
NC(N)=Nc1nc(-c2ccccc2)c2cc(F)ccc2n1	0	100*	2	28	11
CN(C(=O)COC(=O)C1CCN(S(=O)(=O)c2cccs2)CC1)c1ccccc1	0	-1	-1	2	5
N=c1n(CCO)c2ccccc2n1CCOc1ccc(Cl)cc1Cl	1	98*	1	12	3
CNC(=S)NC1CC2CCCC(C1)N2Cc1ccc(C)cc1 (stereo not given)	0	91*	2	-22	1
O=C(c1ccccc1)c1ccc(N2CCOCC2)c(F)c1	0	53*	1	14	1
CC(C)Oc1ccc(C(=O)CCN2CCCCC2)cc1	0	90*	-1	3	-2
c1ccc(Cn2nnnc2CN2CCOCC2)cc1	0	-4	-1	8	0
COc1ccc(-c2oc3ncn(CCN4CCOCC4)c(=N)c3c2-c2ccc(OC)cc2)cc1	2	55*	0	0	4
CCOC(=O)C1(CCCc2ccccc2)CCN(C(=O)CCOC)CC1	0	5	2	-13	-1
CC(C)c1ccc(S(=O)(=O)/N=C2/C=C(Sc3ncn[nH]3)C(=O)c3ccccc32)cc1	1	99*	3	47	3
CCOCC(O)CNc1ccccc1 (stereo not given)	0	16	0	-14	6
COc1ccc(CN2C(=O)c3ccccc3C(/C=N/OCc3ccc(Cl)cc3)C2=O)cc1 (stereo not given)	0	39	10*	8	0
CCCCN(C)C(=O)CC(NS(=O)(=O)c1ccc(NC(C)=O)cc1)C(C)C (stereo not given)	0	50*	0	1	5
COc1ccc(Nc2nc(N3CCCCC3)c3ccccc3n2)cc1	2	100*	2	75*	4
Cc1cc(C)c(OCC(=O)Nc2nc(-c3ccccn3)cs2)c(C)c1	1	87*	-1	69	10
SMILES	ABCB1 inh	L major viab	RAM inhibit	WT yeast gro inh	ABCG2 block
COc1ccc(NC(=S)N(CCN(C)C)C(C)c2ccco2)cc1 (stereo not given)	3	51*	0	-16	1
CCC(C)(C)n1nnnc1C(c1ccc(C)cc1)N1CCN(Cc2cccnc2)CC1 (stereo not given)	1	22	1	-6	3
COCCNC(=O)/C(=C/c1ccccc1Cl)c1ccccc1	10	5	-1	0	8
COc1ccccc1CNC(=O)COC(=O)/C=C/c1cccs1	0	51*	2	-46	6
CCC(=O)NC(c1ccccc1OC)c1ccc2cccnc2c1O (stereo not given)	1	100*	2	-12	2
O=C(N/N=C/c1ccc(OCc2ccc(F)cc2)cc1)c1ccccc1	0	-4	4	0	0
Fc1cccc(/C=N/Nc2nc3ccccc3[nH]2)c1	0	83*	1	12	1
COc1ccc(-c2cc(C)nc3c(-c4ccccc4)cnn23)cc1	1	4	9.0*	-5	25
CC(=O)N1CCc2c(sc3c2c(=O)n(-c2ccccc2)c(=O)n3Cc2ccccc2Cl)C1	0	98*	1	-5	11
O=C(CNC(=O)c1ccc(N2C(=O)c3ccccc3C2=O)cc1)OCC(=O)c1ccc(Cl)cc1	0	42	1	-26	5
COCCN(C(=S)Nc1ccc(C)c(C)c1)C(C)c1ccco1 (stereo not given)	0	27	2	60*	38
Cc1cc2ccccn2c1C(=O)c1ccc(NN)c([N+](=O)[O-])c1	1	-2	2	3	6
O=C1S/C(=C\c2ccc(N3CCOCC3)o2)C(=O)N1c1ccccc1	0	21	2	-11	1
COc1ccccc1NC(=S)NCCC(c1ccccc1)c1ccccc1	0	19	9.8*	71*	3
CCn1c2ccccc2c2cc(NC(=O)COC(=O)c3cc(S(N)(=O)=O)c(Cl)cc3Cl)ccc21	-1	-2	5	12	-2
O=C1CC(C(=O)O)S/C(=N\NC(=O)c2ccc(F)cc2)N1 (stereo not given)	0	73*	-1	-10	-1
CC1CCN(CC(O)COc2cccc(F)c2)CC1 (stereo not given)	0	66*	2	10	0
Cc1c(Cl)cccc1NC(=O)C1NC(=O)CC1c1ccccc1 (stereo not given)	1	-2	1	4	3
CN1CCN(S(=O)(=O)c2ccc(-c3ccc(S(=O)(=O)N4CCN(C)CC4)cc3)cc2)CC1	.	.	.	12	.
Cc1c(NC(=O)COC(=O)c2cc3c4ccccc4n(C)c3s2)c(=O)n(-c2ccccc2)n1C	0	96*	1	51	-1
Cc1ccc(NC(=O)Cn2ccc([N+](=O)[O-])n2)cc1C	0	-2	2	6	8
COc1ccc(C(=O)CSc2n[nH]c(C)n2)cc1[N+](=O)[O-]	0	10	2	5	9
CCOC(=O)c1cnc2c(ccc3ccccc32)c1NCCO	0	41	3	32	3
CN(CC(=O)Nc1ccc(Cl)cc1)c1ccc(S(=O)(=O)N2CCCCC2)cc1[N+](=O)[O-]	1	3	4	10	-1
COc1ccc(C(=O)NC2CCCc3ccccc32)cc1S(=O)(=O)N1CCOCC1 (stereo not given)	0	15	-1	-20	-1
Cc1ccc(CNC(=O)C2CCCN(c3nc4ccsc4c(=O)s3)C2)cc1 (stereo not given)	0	-4	2	-2	2
CCOC(=O)c1sc2ccccc2c1OC(=O)c1ccccc1OC	1	0	10*	20	29
COCCN1CCCC(CNCc2cn(C)nc2-c2ccc(Oc3ccccc3)cc2)C1 (stereo not given)	0	95*	2	9	-1
CCCN1CCN(S(=O)(=O)c2ccc(OC)c(Br)c2)CC1	1	96*	3	2	2
